Where two headings read alike, the source gives them in different places.

Series [1] concerns the target human GluN1/GluN2B receptors (Homo sapiens, UniProt Q05586+Q13224). Format: cell-based. To be noted: for %control at 1 μM, mean (99% CI), GluN2B: 1 μM compound, percent of maximal response to 100 μM glutamate/glycine; for IC50: n = 6−12.
The test system of series [2] is GluN1/GluN2A/GluN2A (2A/2A). As to the kind of experiment: Inhibition of diheteromeric 2A/2A receptors. Particulars: wild-type 2A/2A, 1 μM compound. It is filed as cell-based. A digest of the protocol: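 Xenopus laevis stage VI oocytes injected with 5–10 ng receptor cRNA and kept at 15 °C in Barth's medium. Two-electrode voltage clamp run 2–7 days later at room temperature, holding −40 mV, in 90 mM NaCl, 1 KCl, 10 HEPES, 0.5 BaCl2, 0.01 EDTA, pH 7.4. Test compound (20 mM DMSO stock; final DMSO 0.05–0.5%) co-applied with 100 μM glutamate/100 μM glycine. Response given as % of response to agonists alone.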

The nature of series [3]: LogD by shake-flask method with 18F-labeled tracers. It is filed as physicochemical. Particulars: pH 7.4.
Series [4] has as its target GluN2B subunit (Rattus norvegicus, UniProt P35439+Q00960). As to the kind of experiment: In vitro autoradiography in rat brain sections. It is filed as binding.
Series [5] has as its system GluN2B subunit. Put plainly: In vitro autoradiography in NHP brain sections. Particulars: self-blocking 13 10 μM. It is filed as binding. A digest of the protocol:
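Brain sections (20 μm) preincubated 20 min in 50 mM Tris-HCl pH 7.4 at room temperature, then incubated 60 min at room temperature with 18F-labelled test compound (37 kBq/mL, 1.58 nM). Self-block: 30 min pretreatment with unlabelled test compound (10 μM, 0.1% DMSO, 1% ethanol in buffer), then cold-buffer wash. Washed, dried, exposed to imaging plates overnight. Regional signal (gray value/unit area) expressed as a ratio to forebrain white matter.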

The nature of series [6]: Whole body ex vivo biodistribution in mice. A digest of the protocol:
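Female CD1 (ICR) mice (8 weeks, 23–27 g) were injected via tail vein with tracer, 740 kBq/100 μL saline containing 5% ethanol. Animals were killed at 2, 10, 30 and 60 min. Organs were removed, weighed and gamma-counted. %ID/g of wet tissue (stomach as %ID/organ) was calculated against diluted aliquots of the injected dose, with decay correction.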

A short description of series [7]: Radiometabolite analysis in mice. Format: in vivo. Particulars: ICR mice, 15 min post injection, n = 2. A digest of the protocol:
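Female CD1 (ICR) mice (8 weeks, 23–27 g) received tracer IV via tail vein and were killed at 15 min. Plasma was deproteinized with ice-cold CH3CN, and brain was homogenized in ice-cold CH3CN, with repeated centrifugation at 4 °C. Supernatants were spiked with unlabelled reference and run on C18 radioHPLC (CH3CN/H2O 55/45, 5 mL/min). Fractions were gamma-counted; parent % = parent counts/total counts × 100.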

[8] abbreviates: IC50, mean, 100 μM glutamate/glycine coapplied with increasing concentrations.
The mark [9] stands for this setting: pIC50, mean (95% CI), 100 μM glutamate/glycine.
[10] abbreviates: rat, self-blocking 13 10 μM, n = 3.
Where [11] appears, read: remained high until 10 min post injection.

Sequence of human GluN1/GluN2B receptors (Q13224 27-1484, other chains not shown): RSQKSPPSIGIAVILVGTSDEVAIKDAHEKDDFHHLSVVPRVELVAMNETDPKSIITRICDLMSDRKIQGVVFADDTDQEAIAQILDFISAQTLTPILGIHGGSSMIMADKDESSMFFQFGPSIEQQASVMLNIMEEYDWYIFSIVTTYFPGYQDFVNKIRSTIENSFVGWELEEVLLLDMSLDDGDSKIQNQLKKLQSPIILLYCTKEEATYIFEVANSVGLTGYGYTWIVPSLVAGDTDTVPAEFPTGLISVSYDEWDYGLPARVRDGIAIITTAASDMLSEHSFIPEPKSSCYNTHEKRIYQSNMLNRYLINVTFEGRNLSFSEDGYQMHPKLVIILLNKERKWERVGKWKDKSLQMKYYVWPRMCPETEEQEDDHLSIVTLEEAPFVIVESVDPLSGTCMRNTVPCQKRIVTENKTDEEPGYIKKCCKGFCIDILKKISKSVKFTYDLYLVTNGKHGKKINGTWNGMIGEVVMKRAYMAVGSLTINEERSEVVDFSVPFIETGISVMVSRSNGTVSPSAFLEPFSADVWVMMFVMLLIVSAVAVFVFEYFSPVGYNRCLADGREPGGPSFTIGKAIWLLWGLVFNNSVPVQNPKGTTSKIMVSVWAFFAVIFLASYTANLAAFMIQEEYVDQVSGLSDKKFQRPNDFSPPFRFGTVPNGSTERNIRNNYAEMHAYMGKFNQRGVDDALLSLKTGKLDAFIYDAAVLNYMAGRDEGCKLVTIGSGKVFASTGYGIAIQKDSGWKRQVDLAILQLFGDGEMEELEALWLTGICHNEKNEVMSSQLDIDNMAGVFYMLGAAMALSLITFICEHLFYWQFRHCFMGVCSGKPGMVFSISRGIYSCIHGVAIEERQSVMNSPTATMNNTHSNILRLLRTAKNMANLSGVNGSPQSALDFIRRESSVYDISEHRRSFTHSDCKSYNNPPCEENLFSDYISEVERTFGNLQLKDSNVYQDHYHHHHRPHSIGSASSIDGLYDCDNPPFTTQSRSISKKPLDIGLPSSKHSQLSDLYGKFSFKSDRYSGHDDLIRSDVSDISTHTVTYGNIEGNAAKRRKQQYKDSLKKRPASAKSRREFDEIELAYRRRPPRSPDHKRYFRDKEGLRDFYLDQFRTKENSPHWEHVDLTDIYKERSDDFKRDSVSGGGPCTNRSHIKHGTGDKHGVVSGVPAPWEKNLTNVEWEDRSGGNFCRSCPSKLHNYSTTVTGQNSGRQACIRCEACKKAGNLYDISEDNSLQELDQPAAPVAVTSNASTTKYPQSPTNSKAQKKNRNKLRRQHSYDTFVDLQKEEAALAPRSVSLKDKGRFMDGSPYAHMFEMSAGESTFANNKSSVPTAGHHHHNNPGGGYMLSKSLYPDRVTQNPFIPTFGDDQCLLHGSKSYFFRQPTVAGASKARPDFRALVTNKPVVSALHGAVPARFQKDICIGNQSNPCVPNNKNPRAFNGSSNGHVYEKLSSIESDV
Sequence of GluN2B subunit (Rattus norvegicus, UniProt P35439+Q00960) (Q00960 27-1482, other chains not shown): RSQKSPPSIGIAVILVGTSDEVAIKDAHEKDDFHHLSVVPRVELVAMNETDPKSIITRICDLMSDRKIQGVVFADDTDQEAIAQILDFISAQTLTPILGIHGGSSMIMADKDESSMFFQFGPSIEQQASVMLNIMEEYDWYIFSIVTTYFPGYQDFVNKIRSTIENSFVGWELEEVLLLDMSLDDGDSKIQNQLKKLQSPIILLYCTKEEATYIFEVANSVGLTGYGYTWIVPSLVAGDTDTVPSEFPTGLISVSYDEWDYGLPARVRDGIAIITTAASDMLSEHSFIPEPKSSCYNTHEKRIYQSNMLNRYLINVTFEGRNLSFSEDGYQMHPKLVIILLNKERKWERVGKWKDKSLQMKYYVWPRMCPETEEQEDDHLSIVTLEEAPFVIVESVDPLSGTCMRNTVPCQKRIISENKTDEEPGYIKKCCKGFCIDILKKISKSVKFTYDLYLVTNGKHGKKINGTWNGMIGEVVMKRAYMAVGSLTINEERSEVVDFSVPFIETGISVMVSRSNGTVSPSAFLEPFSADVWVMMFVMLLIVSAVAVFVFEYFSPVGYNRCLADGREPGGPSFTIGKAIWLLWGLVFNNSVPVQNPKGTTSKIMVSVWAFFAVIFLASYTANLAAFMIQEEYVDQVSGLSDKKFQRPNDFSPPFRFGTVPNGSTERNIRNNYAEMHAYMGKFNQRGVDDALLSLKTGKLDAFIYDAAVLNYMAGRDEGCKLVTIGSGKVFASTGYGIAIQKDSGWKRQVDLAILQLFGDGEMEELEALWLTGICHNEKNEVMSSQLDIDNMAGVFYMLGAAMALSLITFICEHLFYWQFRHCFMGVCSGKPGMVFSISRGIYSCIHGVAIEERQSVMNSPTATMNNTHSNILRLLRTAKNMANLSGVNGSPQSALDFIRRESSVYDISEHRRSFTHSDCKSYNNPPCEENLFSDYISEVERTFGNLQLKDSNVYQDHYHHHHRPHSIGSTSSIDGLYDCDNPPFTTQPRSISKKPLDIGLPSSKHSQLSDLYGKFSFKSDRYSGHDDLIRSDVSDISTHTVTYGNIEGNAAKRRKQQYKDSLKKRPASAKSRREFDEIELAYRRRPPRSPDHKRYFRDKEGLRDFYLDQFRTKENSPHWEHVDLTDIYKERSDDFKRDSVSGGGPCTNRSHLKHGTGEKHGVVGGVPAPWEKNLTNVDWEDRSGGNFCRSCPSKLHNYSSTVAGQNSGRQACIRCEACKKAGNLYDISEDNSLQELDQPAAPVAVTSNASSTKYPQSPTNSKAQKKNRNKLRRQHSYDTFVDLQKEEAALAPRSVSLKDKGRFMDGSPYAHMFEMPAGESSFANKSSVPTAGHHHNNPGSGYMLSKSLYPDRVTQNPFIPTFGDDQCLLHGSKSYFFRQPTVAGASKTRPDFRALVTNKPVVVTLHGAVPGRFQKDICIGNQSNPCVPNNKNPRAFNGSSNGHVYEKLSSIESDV

Turning to `COc1cnc(OCc2cn(-c3ccc(F)c(Br)c3)nn2)nc1` [Compound 11, 2-((1-(3-Bromo-4-fluorophenyl)-1H-1,2,3-triazol-4-yl)methoxy)-5-methoxypyrimidine], the “%control at 1 μM, mean (99% CI), GluN2B” value in series [1] was 13 (7, 19) %. Moreover, the 50% inhibitory concentration (IC50) in series [1] (setting [8]) was found to be 19 nM; in series [1] (setting [9]), 19.1 nM. In addition, the “sensitivity of 2A/2A responses” value in series [2] is “insensitive”. The logD in series [3] was determined as 3.14 ± 0.037.

For the compound `COc1cnc(OCc2cn(-c3ccc(Br)c(F)c3)nn2)nc1` [Compound 12, 2-((1-(4-Bromo-3-fluorophenyl)-1H-1,2,3-triazol-4-yl)methoxy)-5-methoxypyrimidine], the results for the IC50 in series [1] (setting [8]) and in series [1] (setting [9]) were 339 nM and 282 nM, respectively.

`COc1cnc(OCc2cn(-c3ccc(F)c(C)c3)nn2)nc1` [Compound 13, 2-((1-(4-Fluoro-3-methylphenyl)-1H-1,2,3-triazol-4-yl)methoxy)-5-methoxypyrimidine]: the “%control at 1 μM, mean (99% CI), GluN2B” value in series [1] was 17 (11, 23) %. In series [2], the “sensitivity of 2A/2A responses” value is on record as “insensitive”. In series [3], this compound had a logD of 2.89 ± 0.037.

On to `COc1cnc(OCc2cn(-c3ccc(C)c(F)c3)nn2)nc1` [Compound 14, 2-((1-(3-Fluoro-4-methylphenyl)-1H-1,2,3-triazol-4-yl)methoxy)-5-methoxypyrimidine], for which the IC50 in series [1] (setting [8]) is 89 nM; in series [1] (setting [9]) it was 75.9 nM.

The compound `COc1cnc(OCc2cn(-c3ccc([18F])c(C)c3)nn2)nc1` [[^18F]13, 2-((1-(4-[^18F]fluoro-3-methylphenyl)-1H-1,2,3-triazol-4-yl)methoxy)-5-methoxypyrimidine] came in with a logD in series [3] of 2.89. Moreover, the “reduction of uptake by self-blocking” value at GluN2B subunit [4] (rat brain sections, cold compound 13 10 μM) is recorded as ~ 90%. Further, at GluN2B subunit [4] (setting [10]), the “specific binding, frontal cortex” value worked out at 94%; the “specific binding, hippocampus” value came to 94%; the “specific binding, striatum” value came out at 92%; the “specific binding, thalamus” value was determined as 88%. Moreover, in the series with GluN2B subunit [5], the “specific binding, caudate nucleus” value was 79%; the “specific binding, entorhinal cortex” value amounted to 89%; the “specific binding, insular cortex” value is given as 82%; the “specific binding, putamen” value is 73%. In the series with GluN2B subunit [5], the “specific binding, thalamus” value worked out at 53%. The “specific binding, hippocampus” value in the series on GluN2B subunit [5] (n = 3) was 87%. Further, the bone uptake in series [6] is reported as below 2 %ID/g. Moreover, the “initial uptake in heart, lung, kidney, liver, and small intestine” value in series [6] (2 min postinjection) is on record as above 5 % ID/g. Besides, the “uptake in heart, lung, kidney, spleen, pancreas, and muscle” value in series [6] (60 min postinjection) is below 0.6 % ID/g. The “brain uptake at 2 min (brain2min)” value in series [6] (i.v., 2 min post injection) stood at 3.60 % ID/g. Further, in series [6] (i.v., 10 min post injection), the “brain uptake at 10 min” value came out at 0.72 %ID/g. Also, the “brain uptake at 60 min” value in series [6] (i.v., 60 min post injection) is 0.018 % ID/g. In series [6] (setting [11]), this compound gave a liver uptake of 20.84 % ID/g and a small intestine uptake of 39.15 % ID/g. In series [7], the “parent fraction in brain” value is 56.6%, the “parent fraction in liver” value came to 5.1% and the “parent fraction in plasma” value came out at 11.8%.

The IC50 is the midpoint of a concentration-inhibition curve. A higher IC50 goes with weaker potency. As a reminder, the logD is lipophilicity at a set pH, counting ionised and neutral species.
